Test results: publication PMC7203693 (ACS Omega, 2020)

Tests used:
[1] = molecular target: AChE (Homo sapiens, UniProt P22303); assay: biochemical
[2] = test system: PC12 cells; assay: Cytotoxicity in PC12 cells; type: cell-based; conditions: 10 μM, 24 h
Summary of the method: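 PC12 cells were grown in DMEM with 10% FBS and penicillin/streptomycin (37 °C, 5% CO2), seeded at 10⁵/well and left 24 h. Test compound (DMSO stock diluted in medium) was given at 10 μM for 24 h, with edaravone as positive control. MTT was added for 2 h, formazan was dissolved in DMSO, and absorbance was read at 490 nm.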

[3] = Acute oral toxicity test in mice; type: in vivo; conditions: both, ICR, mouse, in vivo, po
Summary of the method: (§1)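 ICR mice (18–22 g, half male, half female), seven groups of 10. Single oral gavage of 1310, 1638, 2048, 2560, 3200 or 4000 mg/kg, suspended in 0.5% carboxymethyl cellulose; the control group received vehicle. General behaviour, toxicity signs and mortality were followed for 14 days. LD50 was estimated by log-probit regression of mortality.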

[4] = test system: ICR mice; assay: Acute oral toxicity test in mice; type: in vivo; conditions: for deaths: 10 animals; for deaths / death rate: 14 day
Summary of the method: as §1

[5] = test system: AD model rats; assay: Open-field test in Aβ25-35-induced AD model rats; type: in vivo; conditions: for total distance moved in open field: AD rats, Aβ model group 17.34 ± 3.88
Summary of the method: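 After 1 h acclimation, each rat explored a dimly lit 100 × 100 × 50 cm box for 2 min, with 70% ethanol cleaning between trials. Video gave total distance and central-zone time. Mean ± SEM, t-test.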

[6] = test system: AD model rats; assay: Morris water maze in Aβ25-35-induced AD model rats; type: in vivo; conditions: compared to the model rats (p < 0.05)
Summary of the method: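 Pool 180 cm wide, water at 25 ± 1 °C, hidden platform 2 cm submerged. Training: four 2-min trials daily (30 min apart) for 5 days. Escape latency and swim path were video-tracked. Probe trial: platform removed, 2-min swim, crossings counted. Mean ± SEM, t-test.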

[7] = test system: AD model rats; assay: HE staining of hippocampus CA3 region of AD model rats; type: in vivo; conditions: AD rats, 5, 10, and 20 mg/kg
[8] = test system: AD model rats; assay: Nissl staining of hippocampal CA1 region of AD model rats; type: in vivo; conditions: 10 and 20 mg/kg groups
Summary of the method: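 Brains were paraformaldehyde-postfixed and cryoprotected in 30% sucrose. Frozen 25 μm hippocampal sections were stained with 2% cresyl violet for 5 min. Necrotic CA1 cells were counted by light microscopy (n = 5 rats/group, three sections per rat).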

[9] = test system: AD model rats; assay: Bielschowsky silver staining of hippocampus of AD model rats; type: in vivo; conditions: AD rats, 10, 20 mg/kg, versus AD model group
Summary of the method: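 SD rats (8 weeks, 280 ± 10 g) got bilateral hippocampal Aβ25-35 (10 μg in 2 μL, pre-aggregated 4 days at 37 °C); sham rats got saline. Formalin-fixed paraffin coronal sections (40 μm) were stained by modified Bielschowsky silver (20% AgNO3, ammoniacal silver), and positive neurons were counted at 10 × 40.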

[10] = test system: Aβ1-42; assay: Immunohistochemistry for Aβ1-42 in hippocampus of AD model rats; type: in vivo; conditions: AD rats, 10, 20 mg/kg, compared with the model group (p < 0.05)
Summary of the method: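 Hippocampal sections from five rats: endogenous peroxidase blocked, 5% normal goat serum in 0.3% Triton/PBS, rabbit anti-Aβ1-42 (1:300) overnight at 4 °C, biotinylated goat anti-rabbit (1:500) 1 h at room temperature, then DAB for 10 min.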

[11] = mice, single oral dose 1310 mg/kg
[12] = mice, single oral dose 1638 mg/kg
[13] = mice, single oral dose 2048 mg/kg
[14] = mice, single oral dose 2560 mg/kg
[15] = mice, single oral dose 3200 mg/kg
[16] = mice, single oral dose 4000 mg/kg

Chain of AChE (P22303 32-614): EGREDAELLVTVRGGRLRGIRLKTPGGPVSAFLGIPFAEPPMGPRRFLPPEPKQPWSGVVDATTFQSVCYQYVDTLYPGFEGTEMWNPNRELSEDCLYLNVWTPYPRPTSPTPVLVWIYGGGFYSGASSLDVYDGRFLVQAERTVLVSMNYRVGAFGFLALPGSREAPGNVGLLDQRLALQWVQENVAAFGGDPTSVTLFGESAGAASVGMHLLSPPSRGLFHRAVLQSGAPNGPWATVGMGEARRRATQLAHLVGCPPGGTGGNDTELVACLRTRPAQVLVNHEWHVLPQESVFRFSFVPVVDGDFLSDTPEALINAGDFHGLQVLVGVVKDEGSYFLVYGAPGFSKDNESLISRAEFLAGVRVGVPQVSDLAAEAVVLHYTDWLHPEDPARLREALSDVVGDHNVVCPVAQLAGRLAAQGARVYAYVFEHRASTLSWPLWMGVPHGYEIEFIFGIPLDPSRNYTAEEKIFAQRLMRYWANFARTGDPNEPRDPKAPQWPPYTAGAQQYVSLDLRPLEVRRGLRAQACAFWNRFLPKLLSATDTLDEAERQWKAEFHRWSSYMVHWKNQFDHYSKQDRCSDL

For `COc1c(OC(=O)N(C)c2ccccc2)cc2oc3cc4c(c(O)c3c(=O)c2c1CC=C(C)C)C=CC(C)(C)O4` [AMG-1, 5-Hydroxy-8-methoxy-2,2-dimethyl-7-(3-methylbut-2-en-1-yl)-6-oxo-2,6-dihydropyrano[3,2-b]xanthen-9-yl methyl(phenyl)carbamate], the IC50 [1] was 52.6 ± 11.3 µM, the “inhibition ratio (cytotoxic effect, cell proliferation)” value (“inhibition ratio” below) [2] was 7.2% and the LD50 at 14 day [3] was 2470 mg/kg. For the same compound, the “toxicity at the dose for administration” value ([4]; level of 20 mg/kg or less) was “no obvious toxicity”, the signs of toxicity ([4]; mice, acute oral toxicity experiment period) was “messy furs and loose gray stool around the anus” and the “time found dead after administration” value ([4]; mice, highest dosed group 4000 mg/kg oral) was 16 to 48 h. It also gave a deaths [4, 11] of 0, a death rate [4, 11] of 0% and a deaths [4, 12] of 1. For the same compound, the death rate [4, 12] was 10%, the deaths [4, 13] was 4 and the death rate [4, 13] was 40%. It also gave a deaths [4, 14] of 6, a death rate [4, 14] of 60% and a deaths [4, 15] of 7. It also gave a death rate [4, 15] of 70%, a deaths [4, 16] of 9 and a death rate [4, 16] of 90%. For the same compound, the “time spent in the central zone in open field” value ([5]; AD rats, 5, 10, 20 mg/kg oral 30 days, compared to the Aβ model group) was “dose-dependent increase”, the “total distance moved in open field” value ([5]; AMG-1 20 mg/kg oral once daily 30 days) was 28.55 ± 6.87 m and the “time in the target quadrant” value ([6]; probe trial) was “significantly more time”. The “time to reach the place of the removed platform” value ([6]; probe trial) was “significantly less time”, the “escape latency in Morris water maze” value ([6]; retention phase) was “significant improvements” and the “total distance traveled in Morris water maze” value ([6]; retention phase) was “significant improvements”. For the same compound, the “pyramidal cell morphology and density, hippocampus CA3 (HE staining)” value [7] was “better cell morphology and density than those in the model group”, the “neuronal damage in hippocampal CA1 (Nissl staining)” value [8] was “significantly attenuated” and the “number of senile plaques in hippocampus (silver staining)” value [9] was “less”. The “expression of Aβ1-42 in hippocampus (immunohistochemistry)” value [10] was “significantly reduced expression”.
For `CCN(C(=O)Oc1cc2oc3cc4c(c(O)c3c(=O)c2c(CC=C(C)C)c1OC)C=CC(C)(C)O4)c1ccccc1` [AMG-2, 5-Hydroxy-8-methoxy-2,2-dimethyl-7-(3-methylbut-2-en-1-yl)-6-oxo-2,6-dihydropyrano[3,2-b]xanthen-9-yl ethyl(phenyl)carbamate], the IC50 [1] was 35.1 ± 9.38 µM and the “inhibition ratio” value [2] was 6.7%.
With `COc1c(OC(=O)N(C)c2ccccc2C)cc2oc3cc4c(c(O)c3c(=O)c2c1CC=C(C)C)C=CC(C)(C)O4` [AMG-3, 5-Hydroxy-8-methoxy-2,2-dimethyl-7-(3-methylbut-2-en-1-yl)-6-oxo-2,6-dihydropyrano[3,2-b]xanthen-9-yl methyl(o-tolyl)carbamate] the IC50 [1] was 32.9 ± 7.78 µM and the “inhibition ratio” value [2] was 5.9%.
With `COc1cc2c(cc1OC)C(=O)C(CC1CCN(Cc3ccccc3)CC1)C2` (stereo not drawn) [donepezil, reference compound] the “total distance moved in open field” value ([5]; donepezil 1 mg/kg oral once daily 30 days) was 31.37 ± 7.14 m.
With `CC1=NN(c2ccccc2)C(=O)C1` [edaravone, reference compound] the “inhibition ratio” value [2] was 0%.
In the case of `COc1c(O)cc2oc3cc(O)c(CC=C(C)C)c(O)c3c(=O)c2c1CC=C(C)C` [α-M, 1,3,6-trihydroxy-7-methoxy-2,8-bis(3-methylbut-2-en-1-yl)-9H-xanthen-9-one, reference compound], the IC50 [1] is reported as 34.3 ± 6.06 µM and the “inhibition ratio” value [2] is reported as 73.1%.
